In ChEMBL document CHEMBL3124926, “Identification of highly efficacious glucocorticoid receptor agonists with a potential for reduced clinical bone side effects” (J Med Chem, 2014) one finds Activity and Emax data, which are given here for one compound.

Data set [1] concerns Mus musculus. Kind of data set: Toxicity in collagen-induced B10.RIII mouse arthritis model assessed as change in femur cortical thickness at 30 mg/kg, po qd for 35 days relative to 30% cremophor-treated control. In kind it is organism-based. Further details: dose 30 mg/kg, route oral. Conditions: in vivo, 840 h. The method in brief: (§1)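 Female B10.RIII mice were immunized with porcine type II collagen in complete Freund's adjuvant, enrolled at arthritis onset (10/group), and dosed orally once daily for five weeks in 30% cremophor vehicle. Four paws were scored 1–4 (max 16), as AUC. Serum biomarkers were taken at day 35. Femur cortical thickness was measured by microCT in non-immunized, age-matched mice dosed identically.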

The test system of data set [2] is Mus musculus. Kind of data set: Toxicity in collagen-induced B10.RIII mouse arthritis model assessed as change in femur cortical thickness at 3 mg/kg, po qd for 35 days relative to 30% cremophor-treated control. Conditions: in vivo, 840 h. On the set-up: dose 3 mg/kg, route oral. It is filed as organism-based. The method in brief: as §1
Data set [3] deals with Mus musculus. Kind of data set: Toxicity in collagen-induced B10.RIII mouse arthritis model assessed as change in femur cortical thickness at 30 mg/kg, po qd for 35 days relative to 1% methylcellulose-treated control. It is filed as organism-based. On the set-up: dose 30 mg/kg, route oral. The following applies: in vivo, 840 h. The method in brief: (§2)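 Female B10.RIII mice were immunized at 12–15 weeks with porcine type II collagen emulsified in complete Freund's adjuvant (100 μg intradermal, tail base). Animals were enrolled at first arthritis signs, 10 per group, and dosed orally once daily for five weeks in 1% methylcellulose. Paws were scored 1–4 each (max 16), with AUC taken. Serum was collected at day 35. Femur cortical thickness was measured by microCT in non-immunized, age-matched mice given the same dosing.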

The test system of data set [4] is Mus musculus. The data set is described as follows: Toxicity in collagen-induced B10.RIII mouse arthritis model assessed as change in femur cortical thickness at 3 mg/kg, po qd for 35 days relative to 1% methylcellulose-treated control. It is filed as organism-based. On the set-up: dose 3 mg/kg, route oral. Conditions: in vivo, 840 h. In short, it runs like this:
as §2

The subject of data set [5] is Mus musculus. The data set is described as follows: Toxicity in collagen-induced B10.RIII mouse arthritis model assessed as change in insulin level at 30 mg/kg, po qd for 35 days relative to 30% cremophor-treated control. It is filed as organism-based. On the set-up: dose 30 mg/kg, route oral. The following applies: in vivo, 840 h. The method in brief: as §1
Data set [6] concerns Mus musculus. The data set is described as follows: Toxicity in collagen-induced B10.RIII mouse arthritis model assessed as change in insulin level at 3 mg/kg, po qd for 35 days relative to 30% cremophor-treated control. On the set-up: dose 3 mg/kg, route oral. It is filed as organism-based. The following applies: in vivo, 840 h. The method in brief:
as §1

The test system of data set [7] is Mus musculus. Kind of data set: Toxicity in collagen-induced B10.RIII mouse arthritis model assessed as change in insulin level at 30 mg/kg, po qd for 35 days relative to 1% methylcellulose-treated control. Conditions: in vivo, 840 h. In kind it is organism-based. On the set-up: dose 30 mg/kg, route oral. The method in brief:
as §2

In data set [8] the test system is Mus musculus. Kind of data set: Toxicity in collagen-induced B10.RIII mouse arthritis model assessed as change in insulin level at 3 mg/kg, po qd for 35 days relative to 1% methylcellulose-treated control. In kind it is organism-based. Conditions: in vivo, 840 h. On the set-up: dose 3 mg/kg, route oral. In short, it runs like this: as §2
Data set [9] relates to Mus musculus. The data set is described as follows: Toxicity in collagen-induced B10.RIII mouse arthritis model assessed as change in free fatty acid level at 30 mg/kg, po qd for 35 days relative to 30% cremophor-treated control. It is filed as organism-based. On the set-up: dose 30 mg/kg, route oral. Conditions: in vivo, 840 h. In short, it runs like this: as §1
The subject of data set [10] is Mus musculus. Kind of data set: Toxicity in collagen-induced B10.RIII mouse arthritis model assessed as change in free fatty acid level at 3 mg/kg, po qd for 35 days relative to 30% cremophor-treated control. On the set-up: dose 3 mg/kg, route oral. Conditions: in vivo, 840 h. In kind it is organism-based. In short, it runs like this: as §1
The subject of data set [11] is Mus musculus. The data set is described as follows: Toxicity in collagen-induced B10.RIII mouse arthritis model assessed as change in free fatty acid level at 30 mg/kg, po qd for 35 days relative to 1% methylcellulose-treated control. It is filed as organism-based. On the set-up: dose 30 mg/kg, route oral. Conditions: in vivo, 840 h. The method in brief:
as §2

The subject of data set [12] is Mus musculus. Kind of data set: Toxicity in collagen-induced B10.RIII mouse arthritis model assessed as change in free fatty acid level at 3 mg/kg, po qd for 35 days relative to 1% methylcellulose-treated control. In kind it is organism-based. On the set-up: dose 3 mg/kg, route oral. Conditions: in vivo, 840 h. The method in brief:
as §2

In data set [13] the test system is Mus musculus. The data set is described as follows: Toxicity in collagen-induced B10.RIII mouse arthritis model assessed as change in triglyceride level at 30 mg/kg, po qd for 35 days relative to 1% methylcellulose-treated control. It is filed as organism-based. Further details: dose 30 mg/kg, route oral. The following applies: in vivo, 840 h. In short, it runs like this: as §2

For data set [14], the system named is Mus musculus. Kind of data set: Toxicity in collagen-induced B10.RIII mouse arthritis model assessed as change in triglyceride level at 3 mg/kg, po qd for 35 days relative to 1% methylcellulose-treated control. In kind it is organism-based. On the set-up: dose 3 mg/kg, route oral. Conditions: in vivo, 840 h. In short, it runs like this: as §2
Data set [15] relates to Mus musculus. Kind of data set: Toxicity in collagen-induced B10.RIII mouse arthritis model assessed as change in body fat at 30 mg/kg, po qd for 35 days relative to 30% cremophor-treated control. In kind it is organism-based. On the set-up: dose 30 mg/kg, route oral. The following applies: in vivo, 840 h. The method in brief: as §1
Data set [16] concerns Mus musculus. The data set is described as follows: Toxicity in collagen-induced B10.RIII mouse arthritis model assessed as change in body fat at 3 mg/kg, po qd for 35 days relative to 30% cremophor-treated control. It is filed as organism-based. On the set-up: dose 3 mg/kg, route oral. Conditions: in vivo, 840 h. In short, it runs like this: as §1
The test system of data set [17] is Mus musculus. The data set is described as follows: Toxicity in collagen-induced B10.RIII mouse arthritis model assessed as change in body fat at 30 mg/kg, po qd for 35 days relative to 1% methylcellulose-treated control. In kind it is organism-based. Further details: dose 30 mg/kg, route oral. The following applies: in vivo, 840 h. The method in brief:
as §2

Data set [18] deals with Mus musculus. Kind of data set: Toxicity in collagen-induced B10.RIII mouse arthritis model assessed as change in body fat at 3 mg/kg, po qd for 35 days relative to 1% methylcellulose-treated control. In kind it is organism-based. Further details: dose 3 mg/kg, route oral. Conditions: in vivo, 840 h. The method in brief: as §2
Data set [19] concerns Mus musculus. The data set is described as follows: Toxicity in collagen-induced B10.RIII mouse arthritis model assessed as change in AUC at 30 mg/kg, po qd for 35 days relative to 30% cremophor-treated control. Further details: dose 30 mg/kg, route oral. In kind it is organism-based. Conditions: in vivo, 840 h. The method in brief:
as §1

The test system of data set [20] is Mus musculus. Kind of data set: Toxicity in collagen-induced B10.RIII mouse arthritis model assessed as change in AUC at 3 mg/kg, po qd for 35 days relative to 30% cremophor-treated control. In kind it is organism-based. On the set-up: dose 3 mg/kg, route oral. The following applies: in vivo, 840 h. The method in brief: as §1
Data set [21] deals with Mus musculus. The data set is described as follows: Toxicity in collagen-induced B10.RIII mouse arthritis model assessed as change in AUC at 30 mg/kg, po qd for 35 days relative to 1% methylcellulose-treated control. It is filed as organism-based. On the set-up: dose 30 mg/kg, route oral. The following applies: in vivo, 840 h. In short, it runs like this:
as §2

Data set [22] deals with Mus musculus. The data set is described as follows: Toxicity in collagen-induced B10.RIII mouse arthritis model assessed as change in AUC at 3 mg/kg, po qd for 35 days relative to 1% methylcellulose-treated control. In kind it is organism-based. Further details: dose 3 mg/kg, route oral. Conditions: in vivo, 840 h. The method in brief:
as §2

The target of data set [23] is T1, Glucocorticoid receptor (Homo sapiens) (UniProt P04150).
T1 sequence (whole entry): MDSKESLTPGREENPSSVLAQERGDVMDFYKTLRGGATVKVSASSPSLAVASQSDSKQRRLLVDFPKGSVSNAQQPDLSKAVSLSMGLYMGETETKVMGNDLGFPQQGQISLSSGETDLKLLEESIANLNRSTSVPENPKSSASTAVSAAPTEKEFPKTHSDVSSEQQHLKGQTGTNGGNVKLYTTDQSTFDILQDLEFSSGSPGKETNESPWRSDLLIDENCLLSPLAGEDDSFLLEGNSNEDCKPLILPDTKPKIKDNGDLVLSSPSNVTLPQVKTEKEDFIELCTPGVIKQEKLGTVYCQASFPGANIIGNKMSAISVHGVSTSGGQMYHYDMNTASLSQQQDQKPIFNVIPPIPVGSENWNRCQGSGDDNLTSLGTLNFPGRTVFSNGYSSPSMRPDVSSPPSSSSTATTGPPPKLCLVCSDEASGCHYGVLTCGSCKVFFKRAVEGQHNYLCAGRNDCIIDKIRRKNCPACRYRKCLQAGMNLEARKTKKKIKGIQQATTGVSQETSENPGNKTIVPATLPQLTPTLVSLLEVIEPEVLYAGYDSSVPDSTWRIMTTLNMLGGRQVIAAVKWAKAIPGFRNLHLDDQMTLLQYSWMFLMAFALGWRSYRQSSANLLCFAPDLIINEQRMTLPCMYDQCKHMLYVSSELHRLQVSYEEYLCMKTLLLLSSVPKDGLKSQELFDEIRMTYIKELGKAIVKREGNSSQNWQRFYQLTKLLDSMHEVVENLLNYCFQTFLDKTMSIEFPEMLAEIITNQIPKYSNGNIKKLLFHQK
The data set is described as follows: Agonist activity at glucocorticoid receptor in human […] cells assessed as suppression of vitamin D-induced osteocalcin production at 2 uM after 48 hrs by Gla-type osteocalcin ELISA relative to dexomethasone. It is filed as cell-based. In short, it runs like this: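 MG-63 human osteosarcoma cells plated at 20000/well in DMEM/F-12 with 1% charcoal-filtered FBS and 10 μg/mL vitamin C. Medium refreshed next day, then vitamin D (10 nM final) added with compound (2 × 10−6 to 10−10 M), duplicates. Incubated 48 h at 37 °C; supernatant osteocalcin measured by Gla-type ELISA. Vitamin D-only wells = 100%. Max efficacy at 2 μM is relative to dexamethasone (100%).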
A general note: In an ELISA, binding on a coated surface is turned into a signal by an enzyme label.

The term Emax denotes the maximal effect, on the per cent scale that the assay sets. In the case of `C[C@]12C=CC(=O)C=C1CC[C@@H]1[C@@H]2[C@@H](O)C[C@@]2(C)[C@H]1CC[C@]2(O)C(=O)CO` [PREDNISOLONE], the Activity with Mus musculus [1] is given as -22%; in the data set with Mus musculus [2], -13%; in the data set on Mus musculus [3] it was -18%; with Mus musculus [4] it was -9%; in the data set with Mus musculus [5] it was 703%; in the data set on Mus musculus [6] it was 36%. Also, the Activity in the data set with Mus musculus [7] is on record as 103%; in the data set with Mus musculus [8] it was 62%; in the data set with Mus musculus [9], 54%; in the data set on Mus musculus [10], 30%; in the data set with Mus musculus [11] it was 44%; with Mus musculus [12], 39%. Further, the Activity is on record as 226% in the data set with Mus musculus [13]; 21% with Mus musculus [14]; 71% in the data set on Mus musculus [15]; 30% with Mus musculus [16]; 68% in the data set with Mus musculus [17]; 48% with Mus musculus [18]. Moreover, the Activity in the data set on Mus musculus [19] was -90%; in the data set with Mus musculus [20] it was -55%; with Mus musculus [21], -78%; in the data set with Mus musculus [22] it was -43%. In addition, in [23], the Emax turned out to be 78%.
